# Bioassay records from PubChem.
# tolC growth inh – E. coli tolC mutant growth inhibition | E. coli BW25113 tolC mutant growth, OD615 | growth inhibition, % at 10 µM (by protocol) | 65,000 tested, 2.2% active | AID 573;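 active = growth inhibition at or above a cutoff equal to the mean over every tested compound plus 3 SD, cut at about 60% in these data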;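 note: growth measured after 20 h incubation at 37 °C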
#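 System: E. coli ΔtolC::kan strain BW25113; Buffer or medium: LB broth supplemented with 50 µg/mL kanamycin; Compound: 10 µM final, single dose; Incubation: bacterial growth with compound for 20 h at 37 °C; Signal: A615 absorbance measurement; Evaluation: growth inhibition in percent.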
# HePTP inhibitor – human HePTP phosphatase inhibition | recombinant HePTP phosphatase activity, OD absorbance | inhibition, % at 20 µM | 110,000 tested, 0.64% active | AID 521; in the data active = inhibition above about 50%;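 note: plate controls were vehicle for no effect and reference inhibitor for full effect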
# PostGolgi yeast – growth inhibition of a yeast mutant, post-Golgi transport screen; post-Golgi transport phenotypic cell assay; inhibition, % at 10 µM; 98,000 tested, 0.9% active; AID 739;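 note: yeast cells grown in 1536-well plates; yeast grown about 18 h at 30C before absorbance read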
# PLAP act – human PLAP activation; P05187; purified PLAP enzyme, luminescent substrate read-out; stronger effect = higher value; activation fold at 20 µM; 96,000 tested, 1.2% active; AID 696; in the data active = activation fold above about 2
# Target sequence (P05187 whole entry, looked up): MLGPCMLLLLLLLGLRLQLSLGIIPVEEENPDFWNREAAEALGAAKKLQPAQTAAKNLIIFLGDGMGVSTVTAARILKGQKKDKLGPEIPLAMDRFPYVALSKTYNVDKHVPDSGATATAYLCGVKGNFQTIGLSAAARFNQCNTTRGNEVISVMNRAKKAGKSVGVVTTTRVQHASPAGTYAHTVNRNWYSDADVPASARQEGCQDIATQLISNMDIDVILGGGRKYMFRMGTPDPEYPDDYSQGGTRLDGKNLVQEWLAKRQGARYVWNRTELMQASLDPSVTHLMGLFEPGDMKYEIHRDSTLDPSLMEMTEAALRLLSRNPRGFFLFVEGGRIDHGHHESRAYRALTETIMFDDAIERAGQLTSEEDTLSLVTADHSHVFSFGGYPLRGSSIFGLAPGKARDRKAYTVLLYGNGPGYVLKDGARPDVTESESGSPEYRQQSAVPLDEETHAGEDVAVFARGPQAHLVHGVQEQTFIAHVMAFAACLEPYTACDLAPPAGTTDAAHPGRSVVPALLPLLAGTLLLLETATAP
# PostGolgi ctrl – yeast control strain growth, post-Golgi counter-screen. efflux-deficient yeast background strain, growth absorbance A615, 16 h. inhibition, % at 10 µM. 98,000 tested, 5% active. AID 738
# Ecoli WT expand – E. coli BW25113 growth inhibition, expanded screen; AID 710; OD600 absorbance; 98,000 tested, 0.15% active; growth inhibition, % at 100 µM;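 active = growth inhibition above about 50% at one test dose, limit read from the data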;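 note: growth measured after 20 h incubation at 37 °C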
# * hit, by the source's call; / = no result shown. Rows were chosen to be rich in hits. Some 5.4% of all compounds tested hit in one or more screens of this group. Cut-off read from the data, not from the text of the source, unless noted: active = inhibition above about 30%; inactive = the rest.
SMILES,tolC growth inh,HePTP inhibitor,PostGolgi yeast,PLAP act,PostGolgi ctrl,Ecoli WT expand
Cc1cccc(N(CC(=O)NC2CCCC2)C(=O)CS(=O)CC(=O)Nc2ccc3c(c2)OCO3)c1 (stereo not drawn),-9,2,0,1.6,7,3
Nc1c2c(nc3ccn(Cc4ccccc4)c(=O)c13)CCC2,4,-10,11,0.7,44*,11
Cc1ccc(NS(=O)(=O)c2cccc(C(=O)OCC(=O)NCc3ccco3)c2)cc1,16,1,-2,1.3,-13,-4
O=C(Nc1ccn(-c2ccccc2)n1)c1ccc(S(=O)(=O)N2CCCCCC2)cc1,31,4,-8,0.8,31*,-22
Cc1nc(-c2ccccc2)sc1C(=O)Nc1cccc2ccccc12,/,8,/,/,/,/
Cc1cc(Cn2c(C)nc3ccccc32)c(C)cc1Cn1c(C)nc2ccccc21,/,-14,/,/,/,/
CCCCSc1nnc(-c2ccccc2N)c(=O)[nH]1,17,3,1,0.9,14,0
Cc1[nH]c2ccc(-c3n[nH]c(=S)n3C)cc2c1C,5,9,-10,1.8,10,4
Cc1ccc(OCc2nnc(NC(=O)Nc3ccc(Cl)cc3)s2)c(C)c1,/,-5,/,/,/,/
CC(=O)N(Cc1cc(=O)[nH]c2ccccc12)c1cccc(C)c1,19,3,24,1.3,1,5
COC(=O)c1ccc(CSc2nc3ccccc3c(=O)n2Cc2ccco2)o1,42,4,-7,1.4,34*,-12
CC1CCN(C(=O)c2ccc(COc3ccccc3Cl)o2)CC1,87*,9,11,1.4,25,12
Cc1ccsc1/C=C1\SC(=S)N(c2c(C)n(C)n(-c3ccccc3)c2=O)C1=O,/,-12,/,/,/,/
CCOC(=O)c1oc2cc(O)ccc2c(=O)c1-c1ccc(OC)cc1,/,/,-2,1,11,7
COCc1nnc(NC(=O)c2ccc(S(=O)(=O)N(C)c3ccccc3)cc2)o1,87*,12,-3,1.5,-10,5
Cc1ccc(-c2nnc(SCC#CCOC(=O)c3cccs3)o2)cc1,/,/,-11,0.7,36*,-9
COc1ccccc1CNC(=O)CSc1nc(N)c(C#N)c(-c2cccs2)c1C#N,/,/,0,1.1,-2,-10
COc1ccc(-c2nc(-n3c(C)c(C(C)=O)c(C(C)=O)c3C)sc2C)cc1OC,/,/,-9,1.5,29,-15
O=C(O)[C@H](CO)Nc1ncnc2sc3c(c12)CCC3,/,/,3,0.8,1,5
CC(C)C(c1nnnn1CCc1ccccc1)N1CCOCC1 (stereo not drawn),-10,4,11,1,-4,8
Cc1csc(=Nc2ccc(S(=O)(=O)N3CCOCC3)cc2)n1Cc1ccco1,9,4,-1,1.6,44*,-12
Cc1ccc(-c2noc(CN3CCCCC3)n2)cc1,/,/,-3,1,0,11
CCCCOC(=O)Nc1ccc(C(=O)OCCC)cc1,67*,10,0,0.7,5,5
O=C(CN(Cc1ccc2c(c1)OCO2)C(=O)CSc1nc2ccccc2o1)NC1CCCCC1,100*,5,5,1.1,4,2
C=CCn1c(-c2c[nH]c3ccccc23)n[nH]c1=S,32,-2,-4,1.6,4,12
SMILES,tolC growth inh,HePTP inhibitor,PostGolgi yeast,PLAP act,PostGolgi ctrl,Ecoli WT expand
CCOCC(=O)Nc1cc(-c2cn3cccnc3n2)ccc1C,-19,3,-21,1.1,36*,8
Cc1ccc(C(=O)O/N=C(/c2nonc2N)N(C)C)cc1,/,/,2,1.2,3,-1
O=C(Cc1cccs1)NCCn1ccc2ccccc21,1,5,-6,0.9,36*,7
Cc1ccc(NC(=O)C(C)c2ccc(-c3ccccc3)c(F)c2)cc1 (stereo not drawn),/,/,1,0.9,-1,1
CCOC(=O)C1CCN(Cc2cnc(Oc3ccc(Cl)cc3C)s2)CC1,/,/,49*,1.3,17,2
Cc1c(Cl)ccc2c1NC(C(=O)O)C1CC=CC21 (stereo not drawn),/,103*,/,/,/,/
Cc1onc(-c2ccccc2Cl)c1C(=O)N1CCN(c2ccccc2F)CC1,/,104*,/,/,/,/
S=c1[nH]nc(-c2ccncc2)n1Cc1ccco1,5,12,16,1,9,7
O=C(CSc1nc2ccccc2o1)c1ccc(Cl)cc1Cl,/,8,/,/,/,/
CCc1ccc(C(=O)c2cncc(Br)c2)cc1,/,/,2,0.8,14,11
Cc1ccc(CNC(=O)c2cccc([N+](=O)[O-])c2)cc1,/,4,/,/,/,/
Cc1ccccc1Cn1c(Cc2ccccc2)nc2ccccc21,/,/,-12,1.1,34*,-3
CO/N=C(/CS(=O)Cc1ccccc1Cl)c1ccc(Cl)cc1Cl (stereo not drawn),/,/,0,1.2,30*,10
COC(=O)c1cn(NC(=O)c2cnccn2)c(=O)c2ccccc12,99*,-4,6,0.9,-3,1
Cc1cc(C)cc(OCC(=O)N2CCCCCC2)c1,-4,5,-11,0.9,34*,12
Cc1ccc(CSc2nnc(-c3cccc(F)c3)n2-c2ccccc2)cc1,/,-4,/,/,/,/
O=C(Oc1cccc(Nc2ncnc3ccccc23)c1)c1ccccc1Cl,/,/,-1,1.2,69*,-20
COc1ccc(N2C(=O)NC(=O)/C(=C\c3ccc(O)c(Cl)c3)C2=O)cc1,/,2,/,/,/,/
O=C(O)C1Nc2ccc([N+](=O)[O-])cc2C2C=CCC12 (stereo not drawn),/,104*,/,/,/,/
O=C(COc1ccccc1)NNc1c2ccccc2nc2ccccc12,/,-16,-4,0.7,44*,4
CN1C(=O)/C(=C2/SC(=S)N(CCC(=O)O)C2=O)c2cc(Br)ccc21,/,104*,/,/,/,/
CC(C)CC(c1nnnn1C1CCCCC1)N1CCN(c2ncccn2)CC1 (stereo not drawn),-2,4,53*,1.7,84*,7
Nc1nc(SCc2ccccc2)ns1,4,8,-6,0.8,19,11
C=CCc1cccc(OC)c1OCCOCCNCCO,/,/,-2,0.8,-6,3
CC(C)N(Cc1nc(-c2ccc(Cl)cc2)no1)C(=O)c1cccs1,68*,3,-4,1,27,-1
COc1ccc(OC)c(-n2c(=S)[nH]c3cc(C(=O)N4CCC(C(N)=O)CC4)ccc3c2=O)c1,/,/,17,1.2,-6,-7
COc1ccc(OCC(=O)N/N=C\c2cc(O)c(O)c(Br)c2)c(Br)c1,/,3,/,/,/,/
COC(=O)c1c(N)sc(C(=O)Nc2ccccc2OC)c1C,/,66*,/,/,/,/
